# TRPC6 act = activates the mouse TRPC6 cation channel. Q61143. hit rate 0.13% among 310,000. HEK293-TRPC6 membrane potential dye fluorescence; stronger effect = higher value. AID 2550. B-score at 10 µM;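 active = B-score of the integrated fluorescence ratio above library mean plus 3 SD, and starting fluorescence ratio within library mean plus 5 SD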;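 note: higher score means more depolarization so channel activation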
# Target sequence (Q61143 whole entry, looked up): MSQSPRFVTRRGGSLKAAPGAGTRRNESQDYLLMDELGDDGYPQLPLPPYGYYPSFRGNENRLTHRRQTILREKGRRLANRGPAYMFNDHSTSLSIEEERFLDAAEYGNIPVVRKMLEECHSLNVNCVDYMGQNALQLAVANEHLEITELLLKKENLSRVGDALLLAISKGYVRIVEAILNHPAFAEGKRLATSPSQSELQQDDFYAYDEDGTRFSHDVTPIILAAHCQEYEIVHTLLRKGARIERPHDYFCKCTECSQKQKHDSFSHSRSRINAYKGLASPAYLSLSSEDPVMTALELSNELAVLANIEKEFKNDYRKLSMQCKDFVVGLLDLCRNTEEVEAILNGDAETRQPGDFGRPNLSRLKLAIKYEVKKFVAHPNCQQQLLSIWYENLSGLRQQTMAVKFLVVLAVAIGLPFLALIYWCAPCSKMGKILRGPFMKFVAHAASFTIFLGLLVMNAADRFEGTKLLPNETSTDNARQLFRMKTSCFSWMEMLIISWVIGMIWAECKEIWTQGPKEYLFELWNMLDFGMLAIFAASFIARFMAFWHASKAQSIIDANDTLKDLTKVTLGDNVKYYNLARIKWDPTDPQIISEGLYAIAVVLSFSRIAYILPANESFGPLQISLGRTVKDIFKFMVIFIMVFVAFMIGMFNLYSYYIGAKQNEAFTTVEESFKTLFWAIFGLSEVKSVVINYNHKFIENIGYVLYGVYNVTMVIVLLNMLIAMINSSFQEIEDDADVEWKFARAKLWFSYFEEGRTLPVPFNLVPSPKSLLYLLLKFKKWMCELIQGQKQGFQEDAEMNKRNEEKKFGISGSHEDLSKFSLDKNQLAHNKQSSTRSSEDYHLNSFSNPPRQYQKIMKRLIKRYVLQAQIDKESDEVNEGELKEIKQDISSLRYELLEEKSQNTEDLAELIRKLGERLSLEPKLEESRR
# TRPC4 block = TRPC4 (mouse) channel inhibition | HEK293 TRPC4beta/mu-opioid, DAMGO-evoked Fluo4 calcium flux; stronger effect = lower value | B-score at 10 µM | AID 2247 | hit rate 0.39% among 300,000;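 active = B-score over 3 SD under the library average, no early fluorescence shift, positive overall ratio signal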
#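 Signal: kinetic Fluo4 fluorescence imaging of calcium influx. Material: stable TRPC4beta/mu-opioid receptor HEK293 cells. Probe or stimulus: DAMGO in two steps, submaximal then maximal.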
# TRPC6 inhibitor = blocks the mouse TRPC6 cation channel; Q61143; HEK293-TRPC6, membrane potential dye, ACh-evoked depolarization; stronger effect = lower value; B-score at 10 µM; hit rate 1.1% among 310,000; AID 2553;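 active = B-score under library mean minus 3 SD, initial fluorescence not abnormally high, positive integrated signal ratio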;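 note: B-score derived from integrated fluorescence ratio over the kinetic read; more negative B-score means stronger inhibition of depolarization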
# TRPC4 act = TRPC4 (mouse) channel activation; B-score at 10 µM; HEK293 TRPC4beta/mu-opioid, Fluo4 calcium fluorescence; stronger effect = higher value; AID 2237; hit rate 0.49% among 310,000; Q9QUQ5;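 active = B-score above 5 SD of library B-scores, and initial fluorescence ratio not above library mean plus 5 SD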;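 note: positive B-score marks a calcium rise read as TRPC4 activation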
#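 System – HEK293 cells stably co-expressing mouse TRPC4beta and mu-opioid receptor · Signal – Fluo4 calcium-sensitive dye fluorescence, kinetic, 1 Hz baseline · Benchmarks – buffer (low) and maximal DAMGO (high) · Read-out – B score of integrated fluorescence ratio per well · Incubation – dye loading 45 min room temperature, 110 s kinetic read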
# TRPC4 PAM = allosterically enhances the mouse TRPC4 cation channel | HEK293 TRPC4beta/mu-opioid, DAMGO EC20, Fluo-4 Ca2+ flux; stronger effect = higher value | hit rate 0.42% among 310,000 | B-score at 10 µM | AID 2227;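 active = B-score of calcium response area above 5 SD of library B-scores, with initial fluorescence ratio within 5 SD of library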
# TRPC4 spec 2 = mouse TRPC4 off-target activity of TRPC6 inhibitors, second screen. shares compounds with TRPC6 inhibitor. HEK293 TRPC4/MOR, membrane potential dye fluorescence; channel activated by saturating DAMGO dose. inhibition, % at 10 µM. hit rate 42% among 920;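 active = compounds whose fluorescence signal differed from control wells by over 3 SD, either direction, in both duplicate plates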
# TRPC4 spec = mouse TRPC4 off-target activity of TRPC6 inhibitors; hit rate 61% among 920; HEK293 TRPC4/mu-opioid, membrane potential fluorescence; activity change, negative = inhibition, % at 10 µM; shares compounds with TRPC6 inhibitor;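 active = rise or fall in signal beyond 3 SD of buffer-only wells in both replicate plates, either sign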;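 note: integrated kinetic ratio of fluorescence range over baseline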
# HEK293 MPD ctr 2-1 = second check of TRPC6 inhibitor effects in parental HEK293 cells; shares compounds with TRPC6 inhibitor; parental HEK293 membrane potential dye fluorescence; maximal acetylcholine challenge after compound addition; signal change vs control, % at 10 µM; hit rate 31% among 920; AID 2779;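 active = membrane potential signal moving either way by over 3 SD of the maximum-effect control, in both duplicate plates, meaning non-specific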
# HEK293 MPD ctr-1 = checks TRPC6 inhibitor effects in parental HEK293 cells | shares compounds with TRPC6 inhibitor | parental HEK293 membrane potential dye fluorescence | membrane potential signal change, % at 10 µM | hit rate 60% among 920 | AID 2780;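 active = membrane potential signal shifting up or down by more than 3 SD of buffer-only wells, on both duplicate plates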
# HEK293 MPD ctr-2 = checks TRPC6 modulator effects in parental HEK293 cells | shares compounds with TRPC6 inhibitor | membrane potential dye fluorescence | membrane potential signal change, % at 10 µM | hit rate 51% among 2,400 | AID 488924;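 active = membrane potential signal moves up or down beyond 5 SD from buffer-only wells, on both duplicate plates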
# HEK293 MPD ctr 2-2 = second check of TRPC6 modulator effects in parental HEK293 cells. shares compounds with TRPC6 inhibitor. membrane potential dye fluorescence; after compound, maximal acetylcholine stimulation. inhibition, % at 10 µM. hit rate 14% among 2,400;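 active = membrane potential signal drops by more than 5 SD from the mean control signal, in both duplicate plates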
# TRPC4/MOR mod = selectivity of TRPC6 modulators against mouse TRPC4 | shares compounds with TRPC6 inhibitor | HEK293 TRPC4/mu-opioid, membrane potential fluorescence | percent change from control (negative = decrease, positive = increase), % at 10 µM | hit rate 69% among 2,400 | AID 488927;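 active = membrane potential signal moved up or down beyond 5 SD of buffer control wells, in both duplicate plates, actives on both sides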
# TRPC4 ctr inh 2 = second selectivity test of TRPC6 modulators against mouse TRPC4; hit rate 55% among 2,400; inhibition, % at 10 µM; HEK293 TRPC4/mu-opioid, membrane potential dye fluorescence; stimulated with maximal-effect DAMGO; shares compounds with TRPC6 inhibitor;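 active = drop in membrane potential signal beyond 5 SD of the control wells in both duplicate plates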;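 note: TRPC4 counter screen for TRPC6 hits run under conditions tuned for TRPC6 not TRPC4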
# TRPC6 inh conf = mouse TRPC6 inhibitor confirmation; shares compounds with TRPC6 inhibitor; hit rate 43% among 3,300; HEK293-TRPC6, membrane potential dye, ACh-evoked depolarization; inhibition, % at 10 µM;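 active = fluorescence ratio falls more than 5 SD below the full-stimulation control mean, in both duplicate runs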;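 note: integrated fluorescence ratio of peak minus minimum over baseline after agonist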
# TRPC6 act confirm = mouse TRPC6 activator confirmation. shares compounds with TRPC6 inhibitor. HEK293-TRPC6 membrane potential dye fluorescence, FDSS. activation, % at 10 µM. hit rate 11% among 2,800. AID 488961;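 active = ratio signal rise beyond 5 SD above unstimulated control wells' mean, seen in both duplicate runs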
# Numbers stand for hits; - = inactive; . = not tested or not shown. Only some compounds are listed: those with a hit (about 2.3% of all), similar ones and a draw of the others.
SMILES,TRPC6 act,TRPC4 block,TRPC6 inhibitor,TRPC4 act,TRPC4 PAM,HEK293 MPD ctr-2,HEK293 MPD ctr 2-2,TRPC4/MOR mod,TRPC4 ctr inh 2,TRPC6 inh conf,TRPC6 act confirm,others
COCCN(C(=O)COC(=O)c1ccccc1NCc1ccco1)c1c(N)n(Cc2ccccc2)c(=O)[nH]c1=O,-,-,-,-,-,.,.,.,.,.,.,
CCOc1cccc2sc(N(CCN(CC)CC)C(=O)c3cccc([N+](=O)[O-])c3)nc12,-,-,-5,-,-,-,-,-10%,62%,-,.,
CCCn1ncc(CN2CCC(CO)(CC3CCCCO3)CC2)c1C (stereo not given),-,-,-,-,-,.,.,.,.,.,.,
CCOC(=O)C1CCN(C2=C(NS(=O)(=O)c3ccc(Cl)cc3)C(=O)c3ccccc3C2=O)CC1,-,-,-6.1,-,-,-77.5%,-,-19.5%,69.0%,58.0%,-,
CCn1c(N2CCN(S(=O)(=O)c3ccc(F)cc3)CC2)nc2ccccc21,-,-,-,-,-,.,.,.,.,.,.,
OCCOCCn1c(-c2ccccc2)nc(=S)c2c1CCCC2,-,-,-7.7,-,-,-322%,86%,-52%,53%,60%,-,
Cc1oc(-c2ccc(Cl)cc2)nc1CS(=O)CC(=O)NC1CCCCC1 (stereo not given),-,-,-,-,-,.,.,.,.,.,.,
CS(=O)(=O)N1CCN(c2ccccc2NC(=O)c2ccc(Cl)cc2)CC1,-,-,-,-,-,.,.,.,.,.,.,
Cc1cc(N2CCC(C)CC2)nc2cccc(O)c12,-,-6,-8.4,-,-,-139%,-,-30%,86%,-,-,
Cc1cccc(NC(=O)COc2ccc(/C=C\c3[nH]c(=O)[nH]c(=O)c3[N+](=O)[O-])cc2)c1,13.6,-,-,-,-,-,-,-,-,-,-,
Cc1ccc(C(=O)Nc2cccc(NC(=O)c3ccc(C)o3)n2)o1,-,-,-,-,-,.,.,.,.,.,.,
Cc1ccc(OCC(O)CN2CCC(Cc3ccccc3)CC2)c(C)c1 (stereo not given),-,-,-5.33,-,-,448.5%,-,93.5%,81.0%,46.5%,.,
CN1CCN(c2ncccc2S(=O)(=O)N2CCCCC2)CC1,-,-,-7,-,-,.,.,.,.,78%,-,TRPC4 spec 2=-;TRPC4 spec=-0.1%;HEK293 MPD ctr 2-1=-41%;HEK293 MPD ctr-1=0.9%
c1ccc(-c2nc(N3CCNCC3)nc3ccccc23)cc1,-,-,-8.02,-,18,.,.,.,.,-,-,TRPC4 spec 2=39.5%;TRPC4 spec=-;HEK293 MPD ctr 2-1=-;HEK293 MPD ctr-1=4.7%
CCc1ccc(NC(=O)CCC(=O)Nc2nnc(C(F)(F)F)s2)cc1,-,-,-,-,-,.,.,.,.,.,.,
Cc1nn(Cc2noc(C(=O)NCc3ccc4c(c3)OCO4)n2)c(C)c1Br,-,-,-,-,-,.,.,.,.,.,.,
COc1ccc(-n2c(-c3ccc(Cl)cc3)c[n+]3c2CCc2ccccc2-3)cc1,-,-,-5.1,-,-,-123%,-,-17%,42%,-,-,
C=CCn1c(/N=C/c2ccc(N(C)C)cc2)nc2ccccc21,21.8,-,-6.61,86,10,890.5%,-,68.0%,76.5%,81.5%,261.5%,
Cn1cc(C(=O)NCc2ccc(Cl)cc2)c(=O)c2cc(S(=O)(=O)N3CCOCC3)ccc21,-,-,-,-,-,.,.,.,.,.,.,
Cc1[nH]c2ccc(C(=O)OCCN(C)C)cc2c1C,-,-,-,-,-,.,.,.,.,.,.,
CCOC(=O)c1c(NC(=O)c2ccco2)sc2c1CCCCC2,-,-,-,-,-,.,.,.,.,.,.,
CCOc1ccc(N(C(C)C(=O)Nc2ccc(OC)cc2)S(C)(=O)=O)cc1 (stereo not given),-,-,-6.4,-,-,-,-,-,-,-,-,
CN(C)CCCOc1ccc(C(C)(C)c2ccccc2)cc1,-,-,-,-,-,.,.,.,.,.,.,
COC(=O)/C(C#N)=C/c1c[nH]c2ccccc12,-,-,-,-,-,.,.,.,.,.,.,
O=C(/C=C/c1cn(CC(O)CN2CCCCCC2)c2ccccc12)c1cccs1 (stereo not given),-,-,-6.12,-,-,651.5%,-,-21.0%,87.5%,62.0%,-,
SMILES,TRPC6 act,TRPC4 block,TRPC6 inhibitor,TRPC4 act,TRPC4 PAM,HEK293 MPD ctr-2,HEK293 MPD ctr 2-2,TRPC4/MOR mod,TRPC4 ctr inh 2,TRPC6 inh conf,TRPC6 act confirm,others
CCCn1c2ccccc2c2nnc(SCCN3CCOCC3)nc21,-,-,-,-,-,.,.,.,.,.,.,
COc1ccc(C(=O)OCC(=O)Nc2sccc2C(N)=O)cc1OC,-,-,-,-,-,.,.,.,.,.,.,
O=C1c2cccc3cccc(c23)C(=O)N1CCCN1CCN(c2ccc(F)cc2)CC1,-,-,-7.1,-,-,-,-,-12%,66%,-,-,
CC(C)Cn1c(N2CCN(CC(=O)Nc3ccc(Cl)cc3)CC2)nc2ccccc21,-,-,-,-,-,.,.,.,.,.,.,
O=C(Nc1ccc2c(c1)OCO2)N1CCN(c2ncccn2)CC1,-,-,-,-,-,.,.,.,.,.,.,
C/C(N)=C(/C#N)C(=O)COC(=O)c1ccccc1Cc1ccccc1,-,-,-8.26,-,-,.,.,.,.,-,-,TRPC4 spec 2=-;TRPC4 spec=-11.1%;HEK293 MPD ctr 2-1=-;HEK293 MPD ctr-1=-
COc1ccc(C(=O)c2coc3ccc(O)c(CN(C)C)c23)cc1,-,-,-5.3,-,-,-,-,9.0%,56%,-,-,
CCOC(=O)c1c[nH]c2c(Cl)c(Cl)ccc2c1=O,-,-,-9.97,-,-,.,.,.,.,-,-,TRPC4 spec 2=-;TRPC4 spec=-24.6%;HEK293 MPD ctr 2-1=-;HEK293 MPD ctr-1=-298.0%
CN(C)CCCN(C(=O)c1ccc(S(=O)(=O)N(C)C)cc1)c1nc2cc3c(cc2s1)OCO3,-,-,-5,-,-,-,-,-14%,55%,-,-,
O=C(Nc1c2c(nn1-c1ccc(F)cc1)CSC2)c1ccc(S(=O)(=O)N2CCOCC2)cc1,-,-,-5.63,-,-,-,-,-,-,-,-,
